Assay results of several laboratories.
Protocols differ between the studies behind these lines.
Medium: plasma

Cc1ccc(C(=O)N(CCCN)[C@@H](c2oc3cc(Cl)ccc3c(=O)c2Cc2ccccc2)C(C)C)cc1
Cmax (human; intravenous, 4 mg/m², single dose, patients, infusion): 489 ng/mL

CO[C@H]1/C=C\C=C(/C)C(=O)NC2=CC(=O)C(NCCN(C)C)=C(C[C@@H](C)C[C@H](OC)[C@H](O)[C@@H](C)/C=C(\C)[C@@H]1OC(N)=O)C2=O
Cmax (human; intravenous, 27 mg/m², patients, infusion): 443 ng/mL

CCOc1cc([C@@H](CS(C)(=O)=O)N2C(=O)c3cccc(NC(C)=O)c3C2=O)ccc1OC
Cmax (human; oral, 30 mg, single dose, healthy volunteers): 278 ng/mL

Oc1cc(O)c2c(c1)O[C@@H](c1ccc(O)c(O)c1)[C@@H](O)C2
Cmax (human; oral, 30 mg, single dose): 0.7 ng/mL

COc1cc(C(=O)NC2CCN(C)CC2)c(F)cc1Nc1ncc(C(F)(F)F)c(Oc2cccc3c2C(=O)N(C)C3)n1
Cmax (human; oral, 10 mg, multiple doses, once daily, steady state, patients): 59.2 nM

CO[C@H]1CC[C@H](N2C(=O)CNc3ncc(-c4ccc(C(C)(C)O)nc4)nc32)CC1
Cmax (human; oral, 30 mg, patients): 188 ng/mL

COc1ccc(-n2nc(C(N)=O)c3c2C(=O)N(c2ccc(N4CCCCC4=O)cc2)CC3)cc1
Cmax (human; oral, 10 mg, healthy volunteers): 261 ng/mL

C/C(=C\c1csc(C)n1)[C@@H]1C[C@@H]2O[C@]2(C)CCC[C@H](C)[C@H](O)[C@@H](C)C(=O)C(C)(C)[C@@H](O)CC(=O)N1
Cmax (human; intravenous, 15 mg/m², patients): 89.6 ng/mL

CNC(=O)c1cc(Oc2ccc(NC(=O)Nc3cc(C(C)(C)C)nn3-c3ccc4ncccc4c3)c(F)c2)ccn1
Cmax (human; oral, 150 mg, multiple doses, twice daily): 308 ng/mL

COCCOc1cnc2ccn([C@H](C)c3nnc4c(F)cc(-c5cnn(C)c5)cn34)c(=O)c2c1
Cmax (human; oral, 150 mg, multiple doses, once daily, patients): 2910 ng/mL

CCCOc1ccc([C@H]2CNC(=O)N2c2ccc3[nH]cnc3c2)cc1
Cmax (human; oral, 200 mg, single dose, fasted, healthy volunteers): 1200 ng/mL

C[C@@H](Oc1ccc(S(C)(=O)=O)cc1C(=O)N1C[C@@H]2C[C@]2(c2cc(C(F)(F)F)on2)C1)C(F)(F)F
Cmax (human; oral, 25 mg, fasted, tablet): 219 nM

CCO[C@H]1CCN(Cc2c(OC)cc(C)c3[nH]ccc23)[C@H](c2ccc(C(=O)O)cc2)C1
Cmax (human; oral, 100 mg, multiple doses, twice daily, patients): 2640 ng/mL

O=C(Nc1c(Cl)cncc1Cl)c1ccc(OC(F)F)c(OCC2CC2)c1
Cmax (human; oral, 0.375 mg, single dose, fasted): 9.2 ng/mL

COc1cc2c(cc1OC)CN(CCc1ccc(NC(=O)c3cc(OC)c(OC)cc3NC(=O)c3cnc4ccccc4c3)cc1)CC2
Cmax (human; intravenous, 1 mg/kg, patients): 2200 nM

Nc1cc(C(F)(F)F)c(-c2cc(N3CCOCC3)nc(N3CCOCC3)n2)cn1
Cmax (human; oral, 25 mg/day, patients): 289 ng/mL

CO[C@@H]1[C@H](OC(=O)N2CC(CCN3CCOCC3)C2)CC[C@]2(CO2)[C@H]1[C@@]1(C)O[C@@H]1CC=C(C)C
Cmax (human; subcutaneous, 4.8 mg, single dose, healthy volunteers): 18.7 ng/mL

CC(C)(Sc1ccncc1-c1ccc(C#N)c2ccccc12)C(=O)O
Cmax (male human; oral, 5 mg, single dose, fed, healthy volunteers): 45.7 ng/mL

NS(=O)(=O)NCCNc1nonc1C(=NO)Nc1ccc(F)c(Br)c1
Cmax (human; oral, 300 mg, multiple doses, twice daily, steady state, patients): 2480 nM

CS(=O)(=O)CCNCc1ccc(-c2ccc3ncnc(Nc4ccc(OCc5cccc(F)c5)c(Cl)c4)c3c2)o1
Cmax (human; oral, 500 mg, multiple doses, twice daily, steady state, patients): 2370 ng/mL

Cn1cc(-c2ccc(S(=O)(=O)[C@@H]3C[C@@H](C(=O)NC4(C#N)CC4)N(C(=O)C4(C(F)(F)F)CC4)C3)c(C(F)(F)F)c2)cn1
Cmax (human; oral, 10 mg, single dose, fasted, healthy volunteers): 81.3 ng/mL

CCn1c(=O)c(-c2cc(NC(=O)Nc3ccccc3)c(F)cc2Br)cc2cnc(NC)cc21
Cmax (human; oral, 250 mg, single dose, patients): 1070 ng/mL

CC(C)(C(=O)N1CCOc2c(C#N)cncc2C1)C(F)F
Cmax (human; oral, 20 mg, multiple doses, once daily): 250 ng/mL

COc1ccc([C@@H]2CN(C(=O)[C@@H](O)CO)C[C@@]2(C)[C@@H](C)O)cc1OC1CN(c2ccc(C)cn2)C1
Cmax (human; oral, 30 mg, single dose, healthy volunteers): 669 ng/mL

C#Cc1cccc(Nc2ncnc3cc(OCCOC)c(OCCOC)cc23)c1
Cmax (human; oral, 50 mg, patients): 1170 nM

CC(C)n1cc(C#N)c2cc(-n3cc(C(=O)O)cn3)ccc21
Cmax (male human; oral, 600 mg, single dose, fasted, healthy volunteers): 18200 ng/mL

CC(C)(O)c1ccccc1-c1ccc2[nH]c(/C=C/c3ccc(C(F)(F)F)cc3)nc2c1
Cmax (male human; oral, 225 mg, single dose, fasted, healthy volunteers): 525 ng/mL

Cn1c(=O)oc2ccc(-c3ccc(C[C@@H](C#N)NC(=O)[C@@H]4CNCCCO4)cc3)cc21
Cmax (male human; oral, 5 mg, single dose, healthy volunteers): 50.7 nM

O=C(/C=C/c1cccc(S(=O)(=O)Nc2ccccc2)c1)NO
Cmax (human; intravenous, 1800 mg/m², patients): 76800 ng/mL

FC(F)(F)c1ccc(CNc2ccc(Cc3c[nH]c4ncc(Cl)cc34)cn2)cn1
Cmax (human; oral, 600 mg, single dose, fasted, healthy volunteers): 4220 ng/mL

C[C@@]1(c2cc(NC(=O)c3ccc(C#N)cn3)ccc2F)C=CSC(N)=N1
Cmax (human; oral, 1 mg, single dose): 5.62 ng/mL

Br.Cc1ccc(Sc2ccccc2N2CCNCC2)c(C)c1
Cmax (human; oral, 10 mg, multiple doses, steady state, healthy volunteers): 18 ng/mL

N#CN1C[C@H](n2nc(-c3ccc(Oc4ccc(Cl)cn4)cc3)c(C(N)=O)c2N)CCC12CC2
Cmax (human; oral, 600 mg, single dose, fed): 1060 ng/mL

CCCCC1=NC2(CCCC2)C(=O)N1Cc1ccc(-c2ccccc2S(=O)(=O)Nc2noc(C)c2C)c(COCC)c1
Cmax (human; oral, 800 mg, single dose, fed, healthy volunteers): 16200 ng/mL

CCc1nc2c(C)cc(N3CCN(CC(=O)N4CC(O)C4)CC3)cn2c1N(C)c1nc(-c2ccc(F)cc2)c(C#N)s1
Cmax (human; oral, 60 mg, single dose, fed, healthy volunteers): 600 ng/mL

FC(F)(F)c1ccc(CNc2ccc(Cc3c[nH]c4ncc(Cl)cc34)cn2)cn1
Cmax (human; oral, 1000 mg, multiple doses, patients): 4440 ng/mL
